Test results taken from ChEMBL document CHEMBL1126036, “Quinolone antibacterial agents. Synthesis and structure-activity relationships of a series of amino acid prodrugs of racemic and chiral 7-(3-amino-1-pyrrolidinyl)quinolones. Highly soluble quinolone prodrugs with in vivo pseudomonas activity” (J Med Chem, 1992).
Values after ≈ are worked out from the molar mass of the structure shown.

What was measured:
Streptococcus pneumoniae [1] = test: In vitro antibacterial activity against gram positive Streptococcus pneumoniae SV-1.; type: functional
Mus musculus [2] = test: In vivo potency against acute systemic infection in mouse caused by Streptococcus pyogenes C-203 on oral administration by gavage; type: functional; conditions: read-out: PD50
Summary of the method: (§1)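 Acute systemic mouse infection. A single oral dose was given by gavage at the time of challenge. Potency is reported as the median protective dose (PD50, mg/kg), determined by earlier published methods.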

[3] = Solubility (at pH 4); type: physicochemical; conditions: buffer; for solubility: read-out: S
Summary of the method: (§2)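 Solubility was measured either from HPLC peak areas at equilibrium or by a conventional weight-per-volume method. All solutions were held for 24 h before measurement.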

Escherichia coli [4] = test: In vivo potency against acute systemic infection in mouse caused by Escherichia coli Vogel on oral administration by gavage.; type: functional; conditions: read-out: PD50; summary of the method: as §1
[5] = Solubility (in 0.1 N HCl); type: physicochemical; conditions: read-out: S; summary of the method: as §2
Staphylococcus aureus [6] = test: In vitro antibacterial activity against gram positive Staphylococcus aureus UC76.; type: functional
Providencia rettgeri = test: In vitro antibacterial activity against gram negative Providencia rettgeri M-1771.; type: functional
Escherichia coli [7] = test: In vitro antibacterial activity against gram negative Escherichia coli Vogel.; type: functional
Staphylococcus aureus [8] = test: In vitro antibacterial activity against gram positive Staphylococcus aureus H-228.; type: functional
Escherichia coli [9] = test: In vivo potency against acute systemic infection in mouse caused by Escherichia coli vogel on subcutaneous injection.; type: functional; conditions: sc, read-out: PD50
Summary of the method: (§3)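 Acute systemic mouse infection. A single subcutaneous dose was injected at the time of challenge. Potency is reported as the median protective dose (PD50, mg/kg), determined by earlier published methods.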

Enterococcus faecalis = test: In vitro antibacterial activity against gram positive Enterococcus faecalis MGH-2.; type: functional
Streptococcus pyogenes = test: In vitro antibacterial activity against gram positive Streptococcus pyogenes C-203.; type: functional
Mus musculus [10] = test: In vivo potency against acute systemic infection in mouse caused by Pseudomonas aeruginosa. UI-18. on subcutaneous injection.; type: functional; conditions: sc, read-out: PD50; summary of the method: as §3
Mus musculus [11] = test: In vivo potency against acute systemic infection in mouse caused by Streptococcus pyogenes C-203 on subcutaneous injection; type: functional; conditions: sc, read-out: PD50; summary of the method: as §3
[12] = Solubility (at pH 7.4); type: physicochemical; conditions: buffer, read-out: S; summary of the method: as §2
[13] = Aqueous solubility; type: physicochemical; conditions: read-out: S; summary of the method: as §2
Klebsiella pneumoniae [14] = test: In vitro antibacterial activity against gram negative Klebsiella pneumoniae MGH-2.; type: functional
Enterobacter cloacae = test: In vitro antibacterial activity against gram negative Enterobacter cloacae MA 2646.; type: functional
Streptococcus pneumoniae [15] = test: In vivo potency against acute systemic infection in mouse caused by Streptococcus pneumoniae SV-1 on oral administration by gavage.; type: functional; conditions: read-out: PD50; summary of the method: as §1
Pseudomonas aeruginosa = test: In vitro antibacterial activity against gram negative Pseudomonas aeruginosa UI-18.; type: functional
Mus musculus [16] = test: In vivo potency against acute systemic infection in mouse caused by Pseudomonas aeruginosa UI-18 on oral administration by gavage.; type: functional; conditions: read-out: PD50; summary of the method: as §1
Streptococcus pneumoniae [17] = test: In vivo potency against acute systemic infection in mouse caused by Streptococcus pneumoniae SV-1 on subcutaneous injection.; type: functional; conditions: sc, read-out: PD50; summary of the method: as §3
[18] = biological target: DNA gyrase (Escherichia coli) (UniProt P0AES6+P0AES4); test: In vitro concentration inhibiting DNA gyrase induced cleavage in Escherichia coli H560.; type: functional
Summary of the method: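 DNA gyrase test run as described in earlier work. The value is the drug concentration (µg/mL) needed to cause DNA cleavage.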

Klebsiella pneumoniae [19] = test: In vitro antibacterial activity against gram negative Klebsiella pneumoniae. MGH-2; type: functional

| Structure (SMILES) | MIC (Streptococcus pneumoniae [1]) [µg/mL] | ED50 (Mus musculus [2]) [mg/kg] | ED50 (Escherichia coli [4]) [mg/kg] | solubility [5] [µg/mL] | MIC (Staphylococcus aureus [6]) [µg/mL] | MIC (Providencia rettgeri) [µg/mL] | MIC (Escherichia coli [7]) [µg/mL] | MIC (Staphylococcus aureus [8]) [µg/mL] | ED50 (Escherichia coli [9]) [mg/kg] | MIC (Enterococcus faecalis) [µg/mL] | MIC (Streptococcus pyogenes) [µg/mL] | ED50 (Mus musculus [11]) [mg/kg] | solubility ([13]; water (aqueous)) [µg/mL] | MIC (Klebsiella pneumoniae [14]) [µg/mL] | MIC (Enterobacter cloacae) [µg/mL] | ED50 (Streptococcus pneumoniae [15]) [mg/kg] | MIC (Pseudomonas aeruginosa) [µg/mL] | ED50 (Streptococcus pneumoniae [17]) [mg/kg] | solubility [3] [µg/mL] | Cleavage [18] [µg/mL] | further results |
| --- | --- | --- | --- | --- | --- | --- | --- | --- | --- | --- | --- | --- | --- | --- | --- | --- | --- | --- | --- | --- | --- |
| NC1CCN(c2nc3c(cc2F)c(=O)c(C(=O)O)cn3-c2ccc(F)cc2F)C1 (stereo not given) [TOSUFLOXACIN] | 0.025 (≈ 0.0618 µM) | 5 | 1 | 400 (≈ 989 µM) | 0.025 (≈ 0.0618 µM) | 0.1 (≈ 0.247 µM) | 0.013 (≈ 0.0322 µM) | 0.05 (≈ 0.124 µM) | 0.3 | 0.1 (≈ 0.247 µM) | 0.05 (≈ 0.124 µM) | 3 | 650 (≈ 1610 µM) | 0.05 (≈ 0.124 µM) | 0.025 (≈ 0.0618 µM) | 14 | 0.4 (≈ 0.989 µM) | 3 |  |  | S [3]: 0.55 mg/mL; ED50 (Mus musculus [10]): 4 mg/kg; solubility [12]: 100 µg/mL (≈ 247 µM); ED50 (Mus musculus [16]): 6 mg/kg |
| NC(=O)CC[C@H](N)C(=O)NC1CCN(c2nc3c(cc2F)c(=O)c(C(=O)O)cn3C2CC2)C1 (stereo not given in full) | 12.5 (≈ 27.1 µM) |  | 4.8 | 1400 (≈ 3040 µM) | 0.8 (≈ 1.74 µM) | 25 (≈ 54.3 µM) | 6.3 (≈ 13.7 µM) | 3.1 (≈ 6.73 µM) | 0.4 | 6.3 (≈ 13.7 µM) | 12.5 (≈ 27.1 µM) |  | 6100 (≈ 13200 µM) |  | 6.3 (≈ 13.7 µM) |  | > 25 |  | 3100 (≈ 6730 µM) | 5 | solubility ([13]; pH 7.4 phosphate buffer): 50 µg/mL (≈ 109 µM); MIC (Klebsiella pneumoniae [19]): 12.5 µg/mL (≈ 27.1 µM) |
| N[C@H]1CCN(c2nc3c(cc2F)c(=O)c(C(=O)O)cn3C2CC2)C1 | 0.05 (≈ 0.15 µM) | 19 | 0.8 |  | 0.013 (≈ 0.0391 µM) | 0.025 (≈ 0.0752 µM) | 0.006 (≈ 0.0181 µM) | 0.05 (≈ 0.15 µM) | 0.4 | 0.1 (≈ 0.301 µM) | 0.05 (≈ 0.15 µM) | 9 |  |  | 0.013 (≈ 0.0391 µM) | 19 | 0.1 (≈ 0.301 µM) | 14 |  | 0.25 | ED50 (Mus musculus [10]): 2 mg/kg; MIC (Klebsiella pneumoniae [19]): 0.013 µg/mL (≈ 0.0391 µM); ED50 (Mus musculus [16]): 4 mg/kg |
| C[C@H](N)C(=O)N[C@H]1CCN(c2c(F)c(N)c3c(=O)c(C(=O)O)cn(C4CC4)c3c2F)C1.Cl.O | 0.05 | 6.3 | 5 | 2800 | 0.025 | 0.4 | 0.05 | 0.1 | 2.5 | 0.2 | 0.05 | 23 | 18000 | 0.2 | 0.05 | 17 | 1.6 | 13 | 58000 | 2.5 | ED50 (Mus musculus [10]): 4 mg/kg; solubility [12]: 40 µg/mL; ED50 (Mus musculus [16]): 9.6 mg/kg |
| C[C@H](N)C(=O)NC1CCN(c2c(F)cc3c(=O)c(C(=O)O)cn(C4CC4)c3c2F)C1.Cl.O (stereo not given in full) | 0.1 | 12 | 2 | 7200 | 0.05 | 0.2 | 0.2 | 0.2 | 0.3 | 0.4 | 0.1 | 4 | 31000 | 0.2 | 0.2 | 13 | 0.4 | 9 | 25000 | 1 | ED50 (Mus musculus [10]): 2 mg/kg; solubility [12]: 90 µg/mL; ED50 (Mus musculus [16]): 13 mg/kg |
| N[C@@H]1CCN(c2nc3c(cc2F)c(=O)c(C(=O)O)cn3C2CC2)C1 | 0.1 (≈ 0.301 µM) |  | 0.5 |  | 0.05 (≈ 0.15 µM) | 0.05 (≈ 0.15 µM) | 0.013 (≈ 0.0391 µM) | 0.2 (≈ 0.602 µM) | 0.4 | 0.2 (≈ 0.602 µM) | 0.2 (≈ 0.602 µM) |  |  |  | 0.025 (≈ 0.0752 µM) | 45 | 0.4 (≈ 1.2 µM) | 34 |  | 0.5 | MIC (Klebsiella pneumoniae [19]): 0.025 µg/mL (≈ 0.0752 µM) |
| Nc1c(F)c(N2CCC(N)C2)c(F)c2c1c(=O)c(C(=O)O)cn2C1CC1 (stereo not given) | 0.006 (≈ 0.0165 µM) | 24 | 2 | 100 (≈ 274 µM) | 0.006 (≈ 0.0165 µM) | 0.025 (≈ 0.0686 µM) | 0.006 (≈ 0.0165 µM) | 0.013 (≈ 0.0357 µM) | 0.4 | 0.025 (≈ 0.0686 µM) | 0.025 (≈ 0.0686 µM) | 6 | 2400 (≈ 6590 µM) | 0.006 (≈ 0.0165 µM) | 0.006 (≈ 0.0165 µM) | 20 | 0.05 (≈ 0.137 µM) | 9 | 3200 (≈ 8780 µM) | 0.25 | ED50 (Mus musculus [10]): 4 mg/kg; solubility [12]: 80 µg/mL (≈ 220 µM); ED50 (Mus musculus [16]): 16 mg/kg |
| C[C@H](N)C(=O)N[C@@H]1CCN(c2nc3c(cc2F)c(=O)c(C(=O)O)cn3C2CC2)C1.Cl.O | 1.6 | 49 | 2 | > 200000 | 0.8 | 3.1 | 1.6 | 3.1 | 0.5 | 3.1 | 0.8 | 32 | > 200000 | 3.1 | 0.8 | 40 | 6.3 | 28 | > 200000 | 1 | solubility [12]: 70 µg/mL |
| Cl.NC1CCN(c2cc3c(cc2F)c(=O)c(C(=O)O)cn3C2CC2)C1.O (stereo not given) | 0.1 | 97 | 3 |  | 0.025 | 0.1 | 0.025 | 0.2 | 0.5 | 0.1 | 0.1 | 11 |  | 0.05 | 0.025 | 43 | 0.1 | 4 |  | 0.1 | ED50 (Mus musculus [10]): 5 mg/kg; ED50 (Mus musculus [16]): 49 mg/kg |
| Cl.NC1CCN(c2c(F)cc3c(=O)c(C(=O)O)cn(C4CC4)c3c2F)C1 (stereo not given) | 0.05 | 7 | 1 | 3000 | 0.006 | 0.05 | 0.013 | 0.025 | 0.2 | 0.05 | 0.05 | 2 | 15000 | 0.025 | 0.025 | 15 | 0.05 | 6 | 2400 | 0.1 | ED50 (Mus musculus [10]): 3 mg/kg; solubility [12]: 80 µg/mL; ED50 (Mus musculus [16]): 7 mg/kg |
| C[C@H](N)C(=O)NC1CCN(c2cc3c(cc2F)c(=O)c(C(=O)O)cn3C2CC2)C1.Cl.O (stereo not given in full) | 0.4 | > 100 | 5 | > 100000 | 0.4 | 1.6 | 0.4 | 3.1 | 0.5 | 1.6 | 0.4 | 5 | > 100000 | 0.8 | 0.8 | > 100 | 1.6 | 13 | > 100000 | 1 | solubility [12]: 270 µg/mL |
| C[C@@H](N)C(=O)NC1CCN(c2nc3c(cc2F)c(=O)c(C(=O)O)cn3C2CC2)C1.Cl.O (stereo not given in full) | 0.25 |  | 22.5 | 189000 | 0.05 | 1.6 | 0.8 | 0.4 | 5.1 | 0.2 | 0.013 |  | > 250000 |  | 0.8 | > 100 | 1.6 | 3 | 262000 | 2.5 | solubility ([13]; pH 7.4 phosphate buffer): 60 µg/mL; MIC (Klebsiella pneumoniae [19]): 0.8 µg/mL |
